Screening data from PubChem BioAssay.
The list is not random: actives were taken first. Their share in the collection is about 2.1%.
Apaf-1 inh – blocks human Apaf-1 apoptosome activity. reconstituted apoptosome caspase-3 activity, DEVD-Rh110 fluorescence. O14727. AID 489030. inhibition, % at 20 µM. 330,000 tested, 0.71% active; active means inhibition of at least 40% at 20 µM
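Material: reconstituted apoptosome with Apaf-1, cytochrome c, caspase-9, procaspase-3, dATP. Technique: Rh110 fluorescence intensity. Buffer or medium: pH 7.5 Hepes buffer with CHAPS, BSA, DTT. Times: 30 min plus 50 min, RT.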
GSTO1 inh – counter-screen for RBBP9 inhibitors: inhibitors of human GSTO1; P78417; recombinant GSTO1, activity-based probe fluorescence polarization; inhibition, % at 5.96 µM; 300,000 tested, 1.1% active; AID 1974;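 active means inhibition above the campaign mean inhibition plus 3 SD, cut at about 35% in these data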
Target sequence (P78417 whole entry, looked up): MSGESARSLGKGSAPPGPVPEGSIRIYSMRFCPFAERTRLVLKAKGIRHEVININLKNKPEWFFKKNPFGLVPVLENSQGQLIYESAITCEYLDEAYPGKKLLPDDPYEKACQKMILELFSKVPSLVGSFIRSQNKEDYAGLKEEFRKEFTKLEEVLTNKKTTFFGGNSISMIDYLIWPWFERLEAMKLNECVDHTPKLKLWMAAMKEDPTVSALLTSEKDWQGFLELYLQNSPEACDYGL
PP1 inh – blocks human PP1-alpha phosphatase, a PP5 counter-screen; P62136; purified PP1alpha, OMFP fluorescence; inhibition, % at 6.7 µM; 320,000 tested, 0.9% active; AID 2235;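 active means inhibition above the mean inhibition of all tested compounds plus 3 SD, computed separately for each screening campaign, cut at about 15% in these data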
TDP2 absorb – TDP2 (human) inhibition, absorbance primary screen; inhibition, % at 12.8 µM; recombinant TDP2, T5PNP hydrolysis, p-nitrophenol absorbance 415 nm; 370,000 tested, 0.34% active;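 active means inhibition above the mean of all tested compounds plus 3 SD, set per campaign, cut at about 25% in these data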
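Assay system: Recombinant human TDP2 | Quantity: 120 nM TDP2 per well | Incubation: 2 h at 37 °C | Signal: Epi absorbance | Evaluation: Percent inhibition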
PP5 primary – PP5 (human) phosphatase inhibition; P53041; purified PP5c, OMFP substrate fluorescence; inhibition, % at 6.7 µM; 320,000 tested, 0.18% active; AID 1987;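 active means inhibition above the campaign's mean inhibition across all tested compounds plus 3 SD, cut at about 9.5% in these data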
Target sequence (P53041 whole entry, looked up): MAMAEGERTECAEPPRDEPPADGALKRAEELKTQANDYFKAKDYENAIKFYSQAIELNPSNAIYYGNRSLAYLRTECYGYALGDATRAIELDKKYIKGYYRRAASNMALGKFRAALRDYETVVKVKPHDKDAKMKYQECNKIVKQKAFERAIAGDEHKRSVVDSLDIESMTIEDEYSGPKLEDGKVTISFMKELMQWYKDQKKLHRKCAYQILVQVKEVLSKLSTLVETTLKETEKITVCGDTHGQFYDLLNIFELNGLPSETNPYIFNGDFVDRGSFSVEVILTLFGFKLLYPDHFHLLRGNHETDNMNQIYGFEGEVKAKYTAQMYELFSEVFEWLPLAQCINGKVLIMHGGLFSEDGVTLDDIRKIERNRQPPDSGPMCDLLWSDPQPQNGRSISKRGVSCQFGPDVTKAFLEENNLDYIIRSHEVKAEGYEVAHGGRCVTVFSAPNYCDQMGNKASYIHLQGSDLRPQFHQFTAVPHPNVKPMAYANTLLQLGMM
GSTO1 confirm – confirmation of human GSTO1 inhibitors; shares compounds with GSTO1 inh; recombinant GSTO1, probe fluorescence polarization; inhibition, % at 5.96 µM; 2,400 tested, 54% active; AID 2176;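 active means inhibition above the primary screen's cutoff, its mean inhibition plus 3 SD, cut at about 35% in these data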;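 further: loss of polarization as inhibitors block binding of rhodamine sulfonate ester activity probe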
GSTO1 ABPP inh – blocks recombinant human glutathione S-transferase omega 1; 130 tested, 30% active; recombinant GSTO1, gel ABPP SE-Rh probe fluorescence; shares compounds with GSTO1 inh; inhibition, % at 1 µM;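 active means inhibition of the enzyme GSTO1 above about 75%, limit read from the data; inactive means inhibition below that limit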
Each line names hits and unclear results; the compound was inactive in the other large screens (follow-up assays come after a bar, where shown).

CC(=O)C1=C(c2ccccc2)NC(=S)NC1c1ccc(O)c(O)c1 (centres undefined)	GSTO1 inh 45 | GSTO1 confirm inactive
COC(=O)C1CN(Cc2ccccc2)CCS(=O)(=O)N1Cc1ccc(F)cc1 (centres undefined)	none (no result: Apaf-1 inh, GSTO1 inh, PP1 inh, PP5 primary)
CC(=O)Oc1cc2cccc(OC(C)=O)c(=O)c2c(OC(C)=O)c1OC(C)=O	GSTO1 inh 67 (no result: TDP2 absorb) | GSTO1 confirm 55
CCOC(=O)Cn1c(=O)oc2cc(S(=O)(=O)Nc3ccc(N(CC)CC)cc3C)ccc21	GSTO1 inh 68 | GSTO1 confirm 62
Cc1cc(NC(=O)Cc2cn(C)c3ccccc23)ccc1Nc1cccnc1	none (no result: Apaf-1 inh, GSTO1 inh, PP1 inh, PP5 primary)
COc1cc(/C=C2\CC/C(=C\c3cc(OC)c(O)c(OC)c3)C2=O)cc(OC)c1O	GSTO1 inh 38 | GSTO1 confirm inactive
c1ccc(CN2CCCC3CC2c2ccccc23)cc1 (centres undefined)	none (no result: Apaf-1 inh, GSTO1 inh, PP1 inh, PP5 primary)
CCN(CC)CCNc1cc(C)nc2c1C(=O)C(=O)C=C2N1CCCCC1	GSTO1 inh 77 | GSTO1 confirm 45
CCCCc1ccc(-c2csc(/C(C#N)=C\c3ccc(C)o3)n2)cc1	none
CN(C)c1ccc(N/C=C/C(=O)c2ccco2)cc1	GSTO1 inh 61 | GSTO1 confirm inactive
Cc1cc(C)c(C#N)c(N2CCCC2)n1	none
COc1ccc([N+](=O)[O-])cc1N(CC1CO1)S(=O)(=O)c1ccc(C)cc1 (centres undefined)	GSTO1 inh 88 | GSTO1 confirm 98 | GSTO1 ABPP inh inactive
O=C(NN1C(=O)c2ccccc2NC1c1ccc([N+](=O)[O-])o1)c1ccc(Br)cc1 (centres undefined)	GSTO1 inh 39 | GSTO1 confirm inactive
CCN(Cc1cn(Cc2ccccc2)nn1)S(=O)(=O)c1ccc(N2CCCC2)cc1Br	none (no result: Apaf-1 inh, GSTO1 inh, PP1 inh, PP5 primary)
Nc1ccn([C@@H]2O[C@H](C(=O)NCC(=O)N3CCOCC3)[C@@H](O)[C@H]2O)c(=O)n1	none (no result: Apaf-1 inh, GSTO1 inh, PP1 inh, PP5 primary)
NNC(=O)c1cc(O)c(O)c(O)c1	GSTO1 inh 52 | GSTO1 confirm inactive
O=C1C(=O)N(CCS(=O)(=O)c2ccccc2)c2ccc(Cl)cc21	GSTO1 inh 43 | GSTO1 confirm inactive
C=CCN1C(=O)[C@@H](CC(=O)NCCc2ccccc2OC)[C@]2(C(=O)OCC)CCCCC/C=C/12	none (no result: Apaf-1 inh, GSTO1 inh, PP1 inh, PP5 primary)
COc1ccc(CCNC(=O)c2ccc3nc(-c4ccco4)c(-c4ccco4)nc3c2)cc1OC	Apaf-1 inh 56, GSTO1 inh 39 (no result: TDP2 absorb) | GSTO1 confirm inactive
CCOC(=O)c1[nH]c2ccc(OC)cc2c1NC(=O)CN1CCc2ccccc2C1	GSTO1 inh 51 | GSTO1 confirm inactive
O=S(=O)(c1ccc2nc(-c3ccco3)c(-c3ccco3)nc2c1)N1CCOCC1	Apaf-1 inh 77, GSTO1 inh 48 | GSTO1 confirm inactive
COc1ccccc1OCCCN1C(=O)C(=O)c2cccc(C)c21	none
Cc1snc(S(=O)(=O)/C(C#N)=N\Nc2ccccc2)c1C#N	none
Cc1ccc(NC(=O)/C(C#N)=C(\N)C(Cl)(Cl)Cl)nc1	GSTO1 inh 47 (no result: TDP2 absorb) | GSTO1 confirm 76
COc1ccccc1NC(=O)Cc1nc(CCl)cs1	GSTO1 inh 68 | GSTO1 confirm 95 | GSTO1 ABPP inh inactive
CCCCNc1c2c3c(cccc3n(C)c1=O)C(=O)c1ccccc1-2	GSTO1 inh 44 (no result: TDP2 absorb) | GSTO1 confirm inactive
S=C(Nc1ccc2nsnc2c1)NC1CCCCC1	none
C[C@H]1[C@H](NC(=O)c2ccc(Cl)c(C(F)(F)F)c2)CC[C@@]23CCCN2C(=O)CCC[C@@H]13	none (no result: Apaf-1 inh, GSTO1 inh, PP1 inh, PP5 primary)
CC(=O)c1ccc(S(=O)(=O)Nc2ccc(N3CCOCC3)cc2)cc1	none
CC(C)(C)c1cc[n+](C2=C([O-])c3ccccc3C(=O)/C2=N\S(=O)(=O)c2cccs2)cc1	GSTO1 inh 80 | GSTO1 confirm 89
COc1cc2c(cc1NC(=O)CSc1nnc(-c3ccccn3)n1-c1ccccc1)oc1ccccc12	none (no result: Apaf-1 inh, GSTO1 inh, PP1 inh, PP5 primary)
CCCCOc1ccc(C(=O)n2ccc3ccc(-c4ccc5ccn(Cc6ccc(OC)cc6)c5c4)cc32)cc1	none (no result: Apaf-1 inh, GSTO1 inh, PP1 inh, PP5 primary)
CCN(CC)c1ccc(NC(=O)c2cc3c(C)nn(-c4ccccc4)c3s2)cc1	none (no result: Apaf-1 inh, GSTO1 inh, PP1 inh, PP5 primary)
C/C(=N\NS(=O)(=O)c1ccc(C)c([N+](=O)[O-])c1)c1cc2ccccc2o1	none
CCNc1ccc2noc3c2c1C(=O)c1ccccc1-3	GSTO1 inh 94 | GSTO1 confirm 76
O=[N+]([O-])c1ccccc1N(CC1CO1)S(=O)(=O)c1ccccc1 (centres undefined)	GSTO1 inh 81 | GSTO1 confirm 94 | GSTO1 ABPP inh inactive
Cc1ccc(N2C(=O)CC(NNc3nc4ccccc4s3)C2=O)cc1C (centres undefined)	none
Cn1c(=O)oc2cc(S(=O)(=O)N3CCN(c4cccc(C(F)(F)F)c4)CC3)ccc21	none (no result: Apaf-1 inh, GSTO1 inh, PP1 inh, PP5 primary)
CCCC1NC(=S)N(C2CCCCC2)C1=O (centres undefined)	GSTO1 inh 40 | GSTO1 confirm inactive
COC(=O)[C@H](C(C)C)N(CCc1cn(Cc2ccc(C)cc2)nn1)S(=O)(=O)c1ccc(F)cc1Br	none (no result: Apaf-1 inh, GSTO1 inh, PP1 inh, PP5 primary)
Cn1c(=O)c(NCCc2ccccc2)c2c3c(cccc31)C(=O)c1ccccc1-2	GSTO1 inh 156 | GSTO1 confirm 118
COc1ccc(-c2sc3cc(OC)ccc3c2-c2ccc(OCCN3CCCCC3)cc2)cc1	none (no result: Apaf-1 inh, GSTO1 inh, PP1 inh, PP5 primary)
O=S1(=O)c2ccc(N3CCCC3)cc2Oc2ccccc2CN1Cc1cn(Cc2ccc(Cl)cc2)nn1	none (no result: Apaf-1 inh, GSTO1 inh, PP1 inh, PP5 primary)
O=S(=O)(c1ccccc1)N(CC1CO1)c1cc(Cl)ccc1Cl (centres undefined)	GSTO1 inh 92 | GSTO1 confirm 94 | GSTO1 ABPP inh inactive
Nc1ccc(N(c2ccccc2)c2ccc(N)cc2)cc1	GSTO1 inh 43, PP1 inh 17 | GSTO1 confirm inactive
CCC(=O)N1Cc2cc(C(=O)Nc3nccs3)nc(-c3cccc(-c4ccccc4OC)c3)c2[C@H]1CCO	none (no result: Apaf-1 inh, GSTO1 inh, PP1 inh, PP5 primary)
CCS(=O)(=O)Nc1ccc(-c2nnc(SCC(=O)OC)o2)cc1	none
Cc1ccc(C)c(NC(=O)CSc2nnc(-c3n[nH]c4ccccc34)o2)c1	GSTO1 inh 39 | GSTO1 confirm inactive
Cc1ccccc1C(=O)N(C)[C@H]1C[C@H]2c3[nH]c4c(-c5ccccc5)cccc4c3CCN2C[C@H]1[C@H](C)O	none (no result: Apaf-1 inh, GSTO1 inh, PP1 inh, PP5 primary)
Cc1ccc(CN=Cc2[nH]c3ccc(Br)c(Cl)c3c2O)cc1	GSTO1 inh 52 | GSTO1 confirm inactive
O=C(NC1(C(F)(F)F)Oc2ccccc2O1)N1CCCC1	GSTO1 inh 48 | GSTO1 confirm inactive
COC(=O)N1C[C@H](OC(=S)Nc2ccc(OC)cc2OC)[C@H]2C[C@@H]1c1ccccc1O2	none (no result: Apaf-1 inh, GSTO1 inh, PP1 inh, PP5 primary)
Cc1cccc(N2CCN(C(=O)c3ccc(N4CCCC4=O)cc3)CC2C)c1 (centres undefined)	none
